Legend:
[1] = target: Histamine H3 receptor (Homo sapiens, UniProt Q9Y5N1); assay: Displacement of [3H]-N-alpha-methylhistamine from human recombinant histamine H3 receptor expressed in HEK cells after 30 mins by scintillation counting; format: cell-based, HEK293
Method in brief: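 P2 membrane pellet from HEK cells expressing recombinant human H3, 3 µg protein per well, in 50 mM Tris–HCl pH 7.4 with 1 nM [3H]N-methylhistamine (82 Ci/mmol). Compound tested at half-log steps across five orders of magnitude. Nonspecific binding defined with 10^-5 M thioperamide. 30 min at 30 °C, then filtration on 0.3% PEI-soaked GF/B filters, three buffer rinses, scintillation counting. Ki from nonlinear least-squares curve fit.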

[2] = Drug level in mouse brain at 10 mg/kg, po after 4 hrs; format: ADME, organism-based; parameters: dose 10 mg/kg, route oral; conditions: read-out: Drug uptake
Method in brief: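 Mouse brain concentration measured 4 h after a 10 mg/kg oral dose, in ng/g.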

[3] = target: Histamine H3 receptor (Mus musculus) (UniProt P58406); assay: Displacement of [3H]-N-alpha-methylhistamine from histamine H3 receptor in […] mouse cortex after 4 hrs by scintillation counting
Chain of Histamine H3 receptor (Mus musculus) (P58406 whole entry): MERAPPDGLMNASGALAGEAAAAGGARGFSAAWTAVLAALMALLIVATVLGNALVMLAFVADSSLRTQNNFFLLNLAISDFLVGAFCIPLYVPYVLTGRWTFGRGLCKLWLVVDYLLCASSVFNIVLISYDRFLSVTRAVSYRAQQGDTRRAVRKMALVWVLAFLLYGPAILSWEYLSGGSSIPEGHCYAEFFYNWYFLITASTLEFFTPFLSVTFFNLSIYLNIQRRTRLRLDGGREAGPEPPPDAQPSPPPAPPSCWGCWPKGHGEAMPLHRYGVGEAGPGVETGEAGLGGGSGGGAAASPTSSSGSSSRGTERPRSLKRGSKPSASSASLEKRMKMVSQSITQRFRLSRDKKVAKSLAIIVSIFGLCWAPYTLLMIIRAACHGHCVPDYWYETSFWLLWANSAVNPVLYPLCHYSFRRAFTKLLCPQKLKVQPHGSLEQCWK
Method in brief: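 Ex vivo binding in cortex dissected from individual ICR mice, read at 4 h. Cortex homogenized in ice-cold 50 mM Na2HPO4–KH2PO4 pH 6.8 and frozen at −80 °C for at least 12 h; protein measured by BCA. Homogenate incubated 30 min at room temperature with 1 nM [3H]N-methylhistamine and 0.1% BSA; thioperamide defines nonspecific binding. Quadruplicates, filtered on PEI-presoaked GF/B; specific = total − nonspecific.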

[4] = target: Cytochrome P450 3A4 (Homo sapiens, UniProt P08684); assay: Inhibition of CYP3A4; format: ADME
Chain of Cytochrome P450 3A4 (P08684 whole entry): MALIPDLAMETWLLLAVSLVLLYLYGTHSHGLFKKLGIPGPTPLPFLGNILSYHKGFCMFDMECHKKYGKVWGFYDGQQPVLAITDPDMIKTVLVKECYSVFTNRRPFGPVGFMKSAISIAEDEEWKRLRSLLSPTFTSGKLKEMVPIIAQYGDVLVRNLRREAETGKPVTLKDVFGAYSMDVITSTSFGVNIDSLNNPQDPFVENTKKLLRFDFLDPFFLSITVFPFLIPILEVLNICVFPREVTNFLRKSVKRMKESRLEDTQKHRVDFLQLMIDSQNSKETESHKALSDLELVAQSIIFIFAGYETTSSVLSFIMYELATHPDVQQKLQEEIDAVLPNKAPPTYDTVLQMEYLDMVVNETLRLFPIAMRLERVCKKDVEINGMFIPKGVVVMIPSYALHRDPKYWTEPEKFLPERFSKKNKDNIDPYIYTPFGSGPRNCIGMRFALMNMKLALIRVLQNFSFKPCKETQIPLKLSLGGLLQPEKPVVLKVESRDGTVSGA
Method in brief: (§1)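 CYP3A4, 2D6 and 2C9 inhibition tested under both pre-incubation and co-incubation conditions.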

[5] = target: Cytochrome P450 2D6 (Homo sapiens, UniProt P10635); assay: Inhibition of CYP2D6; format: ADME; method in brief: as §1
Chain of Cytochrome P450 2D6 (P10635 whole entry): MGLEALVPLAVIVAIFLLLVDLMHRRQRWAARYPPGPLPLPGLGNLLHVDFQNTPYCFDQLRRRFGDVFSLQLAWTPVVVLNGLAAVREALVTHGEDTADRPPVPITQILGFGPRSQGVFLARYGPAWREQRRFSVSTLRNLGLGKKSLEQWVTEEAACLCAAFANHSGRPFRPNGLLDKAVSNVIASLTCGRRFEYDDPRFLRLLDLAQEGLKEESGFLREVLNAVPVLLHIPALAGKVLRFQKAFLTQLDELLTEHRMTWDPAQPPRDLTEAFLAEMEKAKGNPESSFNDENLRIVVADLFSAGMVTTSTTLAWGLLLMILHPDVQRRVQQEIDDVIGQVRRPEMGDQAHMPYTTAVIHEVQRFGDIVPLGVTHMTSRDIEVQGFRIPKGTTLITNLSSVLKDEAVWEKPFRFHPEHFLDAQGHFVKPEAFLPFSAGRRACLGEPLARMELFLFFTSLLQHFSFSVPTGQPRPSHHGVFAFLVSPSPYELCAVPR

[6] = target: Cytochrome P450 2C9 (Homo sapiens, UniProt P11712); assay: Inhibition of CYP2C9; format: ADME; method in brief: as §1
Chain of Cytochrome P450 2C9 (P11712 whole entry): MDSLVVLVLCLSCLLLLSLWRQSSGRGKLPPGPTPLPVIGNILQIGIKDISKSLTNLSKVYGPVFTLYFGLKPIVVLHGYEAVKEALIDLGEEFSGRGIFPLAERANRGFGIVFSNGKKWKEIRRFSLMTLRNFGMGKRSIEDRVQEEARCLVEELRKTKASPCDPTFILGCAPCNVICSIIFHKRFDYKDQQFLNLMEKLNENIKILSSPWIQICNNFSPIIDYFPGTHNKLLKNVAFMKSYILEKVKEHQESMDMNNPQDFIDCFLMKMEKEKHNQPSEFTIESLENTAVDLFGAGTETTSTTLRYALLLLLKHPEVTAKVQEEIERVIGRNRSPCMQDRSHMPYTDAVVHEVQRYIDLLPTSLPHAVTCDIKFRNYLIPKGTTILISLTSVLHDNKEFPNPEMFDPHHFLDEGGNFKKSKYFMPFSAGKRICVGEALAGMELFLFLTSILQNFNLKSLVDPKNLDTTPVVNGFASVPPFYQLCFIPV

[7] = AUC (0 to 6 hrs) in rat at 10 mg/kg, po; format: ADME, organism-based; parameters: time < 6 hr, dose 10 mg/kg, route oral; conditions: plasma
Method in brief: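 Rat exposure measured after a 10 mg/kg oral dose; AUC taken over 0–6 h, in ng·h/ml.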

Chain of Histamine H3 receptor (Q9Y5N1 whole entry): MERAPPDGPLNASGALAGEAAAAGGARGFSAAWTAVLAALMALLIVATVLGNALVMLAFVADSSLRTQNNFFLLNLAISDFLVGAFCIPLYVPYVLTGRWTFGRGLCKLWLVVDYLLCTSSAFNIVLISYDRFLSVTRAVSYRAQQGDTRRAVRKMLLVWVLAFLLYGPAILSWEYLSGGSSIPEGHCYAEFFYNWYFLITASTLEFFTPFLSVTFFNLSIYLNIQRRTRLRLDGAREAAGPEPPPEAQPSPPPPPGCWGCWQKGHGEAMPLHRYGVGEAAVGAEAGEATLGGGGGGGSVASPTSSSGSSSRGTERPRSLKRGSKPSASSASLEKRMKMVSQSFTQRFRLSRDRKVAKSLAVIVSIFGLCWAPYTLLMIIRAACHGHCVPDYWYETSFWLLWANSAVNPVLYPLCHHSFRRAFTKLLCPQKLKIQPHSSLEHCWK

COc1ccccc1-c1nnc(N2CCC(N3CCCCC3)CC2)s1
Ki [1]: 0.04 µM

CC(=O)c1cccc(-c2nnc(N3CCC(N4CCCCC4)CC3)s2)c1
Ki [1]: 0.004 µM

Cc1cccc(-c2nnc(N3CCC(N4CCCCC4)CC3)s2)n1
Ki [1]: 0.0061 µM

Clc1cc(Cl)cc(-c2nnc(N3CCC(N4CCCCC4)CC3)s2)c1
Ki [1]: 0.072 µM

COc1ccc(-c2nnc(N3CCN(C4CCCC4)CC3)s2)cc1
Ki [1]: 0.182 µM

Cc1cccc(-c2nnc(N3CCC(N4CCCCC4)CC3)s2)c1
Ki [1]: 0.06 µM

COc1cc(C#N)cc(-c2nnc(N3CCC(N4CCCCC4)CC3)s2)c1
Ki [1]: 0.012 µM

CCN1CCN(c2nnc(-c3ccc(OC)cc3)s2)CC1
Ki [1]: 0.162 µM

Clc1cccc(-c2nnc(N3CCC(N4CCCCC4)CC3)s2)c1
Ki [1]: 0.049 µM

COc1ccc(-c2nnc(N3CCC(N4CCCCC4)CC3)s2)cc1
Ki [1]: 0.0401 µM

N#Cc1cc(C#N)cc(-c2nnc(N3CCC(N4CCCCC4)CC3)s2)c1
Ki [1]: 0.023 µM

Fc1cccc(-c2nnc(N3CCC(N4CCCCC4)CC3)s2)c1
Ki [1]: 0.062 µM

CC(=O)c1ccc(-c2nnc(N3CCC(N4CCCCC4)CC3)s2)cc1
Ki [1]: 0.065 µM

COc1ncc(-c2nnc(N3CCC(N4CCCCC4)CC3)s2)s1
Ki [1]: 0.028 µM

c1ccc(-c2nnc(N3CCC(N4CCCCC4)CC3)s2)nc1
Ki [1]: 0.03 µM

COc1cccc(-c2nnc(N3CCC(N4CCCCC4)CC3)s2)c1
Ki [1]: 0.0319 µM

Cc1ccccc1-c1nnc(N2CCC(N3CCCCC3)CC2)s1
Ki [1]: 0.036 µM

Fc1cc(F)cc(-c2nnc(N3CCC(N4CCCCC4)CC3)s2)c1
Ki [1]: 0.05 µM

c1n[nH]cc1-c1nnc(N2CCC(N3CCCCC3)CC2)s1
Ki [1]: 0.192 µM

c1ccc(-c2nnc(N3CCC(N4CCCCC4)CC3)s2)cc1
Ki [1]: 0.0801 µM

c1cnc(-c2nnc(N3CCC(N4CCCCC4)CC3)s2)nc1
Ki [1]: 0.103 µM

COc1cccc(-c2nnc(N3CCC(N4CCCCC4)CC3)s2)n1
Ki [1]: 0.0035 µM
concentration at 4 h [2]: 1530 ng/g
Activity [3]: 74%
INH [4]: > 20 µM
INH [5]: > 20 µM
INH [6]: > 20 µM

Fc1ccc(-c2nnc(N3CCC(N4CCCCC4)CC3)s2)cc1
Ki [1]: 0.039 µM

Fc1ccccc1-c1nnc(N2CCC(N3CCCCC3)CC2)s1
Ki [1]: 0.036 µM

Clc1ccccc1-c1nnc(N2CCC(N3CCCCC3)CC2)s1
Ki [1]: 0.069 µM

COc1cc(OC)cc(-c2nnc(N3CCC(N4CCCCC4)CC3)s2)c1
Ki [1]: 0.015 µM

N#Cc1cccc(-c2nnc(N3CCC(N4CCCCC4)CC3)s2)c1
Ki [1]: 0.0426 µM

Cc1ccc(-c2nnc(N3CCC(N4CCCCC4)CC3)s2)cc1
Ki [1]: 0.163 µM

O=C(Nc1nnc(N2CCC(N3CCCCC3)CC2)s1)NC1CCCC1
Ki [1]: 0.0486 µM
INH [4]: > 20 µM
INH [5]: > 20 µM
INH [6]: > 20 µM

COc1cc(Cl)cc(-c2nnc(N3CCC(N4CCCCC4)CC3)s2)c1
Ki [1]: 0.012 µM
AUC(0-t) at 6 h [7]: 0.379 µg·h/mL
concentration at 4 h [2]: 9030 ng/g
Activity [3]: 90%
INH [4]: > 20 µM
INH [5]: > 20 µM
INH [6]: > 20 µM

N#Cc1ccc(-c2nnc(N3CCC(N4CCCCC4)CC3)s2)cc1
Ki [1]: 0.0364 µM

COc1cc(F)cc(-c2nnc(N3CCC(N4CCCCC4)CC3)s2)c1
Ki [1]: 0.016 µM

COc1ccc(-c2nnc(N3CCC(N4CCCC4)CC3)s2)cc1
Ki [1]: 0.601 µM

CC(=O)c1ccccc1-c1nnc(N2CCC(N3CCCCC3)CC2)s1
Ki [1]: 0.0084 µM

COc1ccc(-c2nnc(N3CCN4CCCC4C3)s2)cc1 (stereo not given)
Ki [1]: 0.653 µM

Clc1ccc(-c2nnc(N3CCC(N4CCCCC4)CC3)s2)cc1
Ki [1]: 0.161 µM
